Source: PubChem BioAssay (Broad Institute)
S100A4 inh HTS: blocks human S100A4 binding to myosin IIA peptide; P26447; S100A4/TAMRA-MyoIIA peptide fluorescence polarization; inhibition, % at 10.7 µM; hit rate 0.14% among 360,000;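 active = mean inhibition of at least 70% across replicates, with every replicate also reaching that level; inconclusive = mean inhibition reaches 70% but some replicates fall short; inactive = mean inhibition below 70%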
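assay system = human S100A4 monomer with TAMRA-labelled myosin IIA peptide | also added = labelled myosin peptide probe, 5 nM | incubation = 5 min between mix addition and reading | control set = DMSO and TFP controls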
AF4-AF9 inh: blocks AF4 peptide binding to human AF9; inhibition, % at 10 µM; AlphaScreen, biotin-AF4 peptide binding to FLAG-AF9; hit rate 0.47% among 350,000; P42568;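 active = every replicate reaching a set inhibition limit, whatever the replicate mean, cut at about 25% in these data; inconclusive = mean inhibition reaches that limit but some replicates miss it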;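 note: 0% = plate neutral control median and 100% = total signal loss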
Target sequence (P42568 whole entry, looked up): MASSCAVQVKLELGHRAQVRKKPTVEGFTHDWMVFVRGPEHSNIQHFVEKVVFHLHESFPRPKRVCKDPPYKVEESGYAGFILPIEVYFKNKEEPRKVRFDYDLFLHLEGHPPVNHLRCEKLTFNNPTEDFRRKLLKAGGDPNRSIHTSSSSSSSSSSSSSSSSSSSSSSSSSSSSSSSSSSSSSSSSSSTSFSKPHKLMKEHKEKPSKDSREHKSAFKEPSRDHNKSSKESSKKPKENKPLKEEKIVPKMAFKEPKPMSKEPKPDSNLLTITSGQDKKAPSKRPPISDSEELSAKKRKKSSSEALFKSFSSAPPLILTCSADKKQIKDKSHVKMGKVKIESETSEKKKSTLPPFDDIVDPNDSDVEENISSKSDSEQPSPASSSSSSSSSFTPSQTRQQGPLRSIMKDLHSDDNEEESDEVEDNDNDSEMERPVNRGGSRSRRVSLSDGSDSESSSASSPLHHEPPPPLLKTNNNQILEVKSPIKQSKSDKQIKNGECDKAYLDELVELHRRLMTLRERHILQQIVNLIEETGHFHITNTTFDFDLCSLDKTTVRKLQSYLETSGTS
SIRT5 block: blocks human SIRT5 desuccinylation of peptide | AID 652115 | hit rate 1.1% among 330,000 | Purified SirT5, succinyl-peptide AMC, trypsin-coupled fluorescence | inhibition, % at 15 µM; in the data active = inhibition above about 15%; inconclusive = no clear call, values can overlap the other calls
CaV13 ICDI inh: Disruptors of the CACNA1D IQ motif to Ca2+-dependent inactivation inhibitor domain association, primary screening, Förster resonance energy transfer in intact living …; HEK cells, CFP/YFP FRET ICDI-IQ, plate reader, 10 min; percent FRET-ratio fall versus neutral wells; inhibition, % at 12.3 µM; hit rate 0.098% among 340,000; AID 743397;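 active = mean replicate inhibition of at least 30% and at least 1% of replicates passing that level; inconclusive = only one of the two criteria is met; inactive = neither criterion is met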;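 note: 0% = median of the neutral control wells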
DENV2 CPE: protects cells from dengue virus 2 cytopathic effect; DENV2-infected cells, cytopathic effect rescue, plate reader; hit rate 1.7% among 350,000; CPE inhibition, % at 9.99 µM; in the data active = CPE inhibition above about 20%, passing the limit was not always enough; inconclusive = no clear call, values can overlap the other calls; tested in BHK-21 cells;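 note: 0% = median of neutral control wells and 100% = median of positive control wells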
* hit, by the source's call; ? = inconclusive; nt = no result given. This is a sample that favours compounds with a hit; in the whole collection about 2.7% have one here.

SMILES	S100A4 inh HTS	AF4-AF9 inh	SIRT5 block	CaV13 ICDI inh	DENV2 CPE
C[C@@H]1CN([C@H](C)CO)S(=O)(=O)c2ccc(C#CC(C)(C)O)cc2O[C@@H]1CN(C)C(=O)CN(C)C	4.8	1.2	3.2	nt	-0.5
CCCNC(=O)N1CC2(CN(C(=O)COC)C2)c2c(n(C)c3cc(OC)ccc23)[C@@H]1CO	5.4	-2.0	-5.0	nt	0.1
Cc1ccc(S(=O)(=O)Nc2ccc3c(c2)C(=O)N([C@H](C)CO)C[C@H](C)[C@H](CN(C)C(=O)Nc2ccc(C(F)(F)F)cc2)OCCCC[C@H](C)O3)cc1	0.9	-5.8	0.4	nt	53.0*
Cc1ccc(CNc2ccc(N3CCOCC3)cc2)s1	nt	nt	nt	-8.0	nt
CCN(CC)c1ccc(Nc2nc(Cl)ncc2Br)cc1	3.3	27.1*	1.3	-5.2	5.1
COc1ccc(OC)c(/C=C/C(=O)Nc2ccc3c(c2)CCC3)c1	0.9	-7.1	3.0	-5.1	23.3*
CCS(=O)(=O)N1CCCCN2[C@@H](CO)[C@@H](c3ccc(-c4ccc(C#N)cc4)cc3)[C@@H]2C1	-8.5	3.4	-0.5	nt	45.4*
COc1ccc(OCC(=O)Nc2ccc(C(=O)Nc3ccccc3C(=O)O)cc2)cc1	-2.3	-8.8	23.4*	-3.9	4.0
CC1(C)CC(=O)C2=C(C1)Nc1cc3c(cc1C2c1ccc2c(c1)OCO2)OCO3 (configuration not stated)	-0.1	-3.3	nt	-5.2	38.2*
COCC(=O)Nc1ccc2c(c1)[C@@H]1C[C@H](CC(=O)N3CCc4ccccc4C3)O[C@H](CO)[C@@H]1O2	-5.2	1.8	-2.5	nt	-1.2
C[C@@H]1CN([C@H](C)CO)C(=O)c2cc(NS(=O)(=O)c3ccc(Cl)cc3)ccc2O[C@@H](C)CCCCO[C@@H]1CN(C)Cc1ccccc1	-5.5	0.8	20.8*	nt	-23.5
CCCC(=O)Nc1ccc2c(c1)C(=O)N(C)[C@@H]1CC[C@H](CC(=O)NCC3CCCCC3)O[C@@H]1CO2	11.6	-0.3	1.7	nt	-3.1
COc1ccc(CN(C)C[C@@H]2OCCCC[C@@H](C)Oc3ccc(NC(=O)Nc4ccc(C(F)(F)F)cc4)cc3C(=O)N([C@@H](C)CO)C[C@H]2C)cc1	12.8	6.4	3.8	nt	-3.6
COc1ccc2oc(=N)c(C(=O)NCc3ccccc3)cc2c1	1.0	-3.5	20.0*	-1.4	3.5
COc1ccc(Cc2nnc(NC(=O)c3ccccc3F)s2)cc1OC	1.8	1.3	2.9	-4.5	-3.2
CCCOc1ccc(N2C(=O)CC(N(CCc3ccc(OC)cc3)C(=O)/C=C/C(=O)O)C2=O)cc1 (configuration not stated)	-0.4	-1.8	41.7*	-4.3	3.8
COc1ccc(S(=O)(=O)Nc2ccc3c(c2)C(=O)N([C@H](C)CO)C[C@H](C)[C@H](CN(C)C(=O)C2CCCCC2)OCCCC[C@H](C)O3)cc1	-0.5	2.3	10.8	nt	-5.6
CC(=O)OC1CCC2(C)C(CCC3C2CC(=O)C2(C)C3CC(C(C(C)=O)C(C)=O)C2C(C)=O)C1 (configuration not stated)	21.3	-1.0	0.0	-9.5	-7.4
CN(C)c1ccc(C2Nc3ccccc3C(=O)N2NS(C)(=O)=O)cc1 (configuration not stated)	4.1	0.9	31.4*	-16.9	0.8
CCOc1ccc(/C=N/NC(=O)c2ccccc2O)cc1CN1CC2CC(C1)c1cccc(=O)n1C2 (configuration not stated)	25.1	nt	nt	nt	58.1*
COc1cccc(C#Cc2cnc3c(c2)C(=O)N([C@@H](C)CO)C[C@@H](C)[C@@H](CN(C)C(=O)C2CC2)O3)c1	2.5	-0.3	-4.1	nt	2.6
CC(=O)N[C@@H]1C[C@@H]2O[C@H](CO)CC[C@@H]2O[C@@H]1CCc1ccc(C#CC2(O)CCCC2)cc1	5.8	-2.9	0.0	nt	21.3*
O=C1c2ccccc2C(=O)c2c(Nc3ccc(CCO)cc3)ccc(O)c21	6.8	50.3*	-0.3	-4.2	-4.3
CCCN1CCN(C(=O)c2ccc(CS(=O)c3ccc(Br)cc3)o2)CC1 (configuration not stated)	-0.7	-2.7	nt	35.1*	-1.4
COC(=O)C1=C(C)N(Cc2ccccc2)C(=NCCCCO)N[C@H]1c1cccc(C(F)(F)F)c1	-1.1	2.9	nt	-5.7	-5.5
C[C@@H]1CN([C@@H](C)CO)C(=O)Cc2cc(NS(=O)(=O)c3ccc(Cl)cc3)ccc2O[C@@H]1CN(C)Cc1ccc(Oc2ccccc2)cc1	-3.3	0.3	4.1	nt	7.3
COc1ccc(S(=O)(=O)N2CCC3(CC2)CN(C(=O)c2cccnc2)[C@@H](CO)c2c3c3ccc(OC)cc3n2C)cc1	-3.7	-0.7	20.6*	nt	6.6
C[C@@H]1CN([C@@H](C)CO)C(=O)c2cc(C#CC3(O)CCCC3)cnc2O[C@H]1CN(C)Cc1ccccn1	10.5	-2.5	-4.7	nt	0.7
